These results are taken from ChEMBL document CHEMBL1129445 (J Med Chem, 1996).

The species named for assay [1] is Homo sapiens. Description: Inhibition of human Lymphocyte proliferation. The IC50 values were determined by interpolation using cubic spline determination. The assay is classed as functional. The method in brief:
(§1)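 Human PBMC are isolated on Ficoll from heparinized blood and plated at 2 × 10^5 cells/well in RPMI-1640 with 5% FCS. Cells are stimulated with PHA (10 μg/mL final) and given compound at time 0, at 4-6 concentrations between 0.001 and 20 μM (tested to 10 μM). Cultures run in quadruplicate for 72 h at 37 °C, 7% CO2, with [3H]thymidine (0.5 μCi/well) for the last 6 h. IC50 by cubic-spline interpolation of the means.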

For assay [2], the target named is T1, Inosine-5'-monophosphate dehydrogenase 2 (Homo sapiens, UniProt P12268). Description: Inhibition of human recombinant inosine monophosphate dehydrogenase type II. The method in brief: (§2)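 Reactions are run either at pH 7.4 (0.1 M K phosphate, 0.5 M KCl, 3 mM EDTA, 10 μg/mL BSA) or at pH 8.0 (0.1 M Tris-HCl, 0.1 M KCl, 3 mM EDTA, 100 μg/mL BSA). DMSO ≤10%, compounds tested up to 100 μM. IC50 from fit of fractional activity = V0/[(I/IC50)^n + 1].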

Assay [3] concerns Mus musculus. Kind of assay: % inhibition of Murine plaque forming cells response was measured in Mice at 12.5 mg/kg dose. The assay is classed as functional.
The subject of assay [4] is Mus musculus. Kind of assay: % inhibition of Murine plaque forming cells response was measured in Mice at 25 mg/kg dose. In kind it is functional.
The species entered for assay [5] is Mus musculus. Description: Effective dose was measured in mice as concentration required to inhibit 50% inhibition of Murine PFC response. In kind it is functional. In a few lines: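 Jerne plaque assay in female C3H or CD-1 mice immunized ip with SRBC on day 0, with oral daily dosing over the next 4 days. Splenic PFC per 10^6 WBC counted on day 4. ED50 read graphically from the dose-inhibition data.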

Assay [6] has as its system Mus musculus. Kind of assay: % inhibition of Murine plaque forming cells response was measured in Mice at 6.25 mg/kg dose. In kind it is functional.
The test system of assay [7] is Mus musculus. Kind of assay: Tested for the inhibition of murine PFC response at 12.5 mg/kg dose. The assay is classed as functional.
The subject of assay [8] is Mus musculus. Description: Tested for the inhibition of murine PFC response at 25 mg/kg dose. In kind it is functional.
In assay [9] the test system is Mus musculus. Kind of assay: Tested for the inhibition of murine PFC response at 100 mg/kg dose. The assay is classed as functional.
The target of assay [10] is T1, Inosine-5'-monophosphate dehydrogenase 2. Description: Inhibition of human recombinant type II Inosine Monophosphate Dehydrogenase. at pH 8.0. In a few lines: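 Recombinant human type II IMPDH (12.5-25 pmol) in 0.1 M Tris-HCl pH 8.0, 0.1 M KCl, 3 mM EDTA, 100 μg/mL BSA. […] IC50 fitted with a Hill equation, fractional activity = V0/[(I/IC50)^n + 1].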
For assay [11], the species on record is Mus musculus. Description: Compound was tested for its % Inhibition of Murine PFC response in Mice. The assay is classed as functional.
Assay [12] addresses T1, Inosine-5'-monophosphate dehydrogenase 2. Description: Compound was tested for inhibition of human recombinant type II Inosine Monophosphate Dehydrogenase. (tested to 100 and 10 uM conc). In a few lines: as §2
For assay [13], the species on record is Homo sapiens. Description: Compound was tested for inhibition of human Lymphocyte proliferation. The IC50 values were determined by interpolation using the cubic spline determination at 10 uM. The assay is classed as functional. The method in brief:
as §1

Assay [14] concerns the target T1, Inosine-5'-monophosphate dehydrogenase 2. Kind of assay: Inhibition of human recombinant type II Inosine Monophosphate Dehydrogenase at 100 uM. The method in brief: as §2
Assay [15] is described as follows: Compound was tested for inhibition of human Lymphocyte proliferation. The IC50 values were determined by interpolation using the cubic spline determination. The assay is classed as functional. In a few lines:
as §1

In assay [16] the test system is Mus musculus. Kind of assay: Tested for the inhibition of murine PFC response at 50 mg/kg dose. In kind it is functional.
Assay [17] deals with Mus musculus. Kind of assay: Tested for the inhibition of murine PFC response at 6.25 mg/kg dose. In kind it is functional.

As to `CCc1c(C)c2c(c(O)c1C/C=C(\C)CCC(=O)O)C(=O)OC2`, the half-maximal inhibitory concentration (IC50) (commonly the midpoint of a concentration-inhibition curve) in assay [1] was 0.057 µM; in assay [2], 0.0126 µM. In addition, the inhibition in vivo – broadly, how much of the control response was suppressed – at 12.5 mg/kg in assay [3] is 73%. The molecule further yielded an inhibition in vivo at 25 mg/kg in assay [4] of 93%. Further, the ED50 – broadly, the dose that gives a 50% effect, or the effect in half of the subjects – in assay [5] came to 9 mg/kg. In [6], this molecule came in with an inhibition in vivo at 6.25 mg/kg of 25%.

As for `COc1c(C)c(C)c(Cl)c(O)c1C/C=C(\C)CCC(=O)O`, the half-inhibitory concentration (IC50) in [1] turned out to be 0.2 µM; in assay [2] it was 0.0335 µM. The inhibition in vivo at 12.5 mg/kg in assay [7] amounted to 0%. In addition, the inhibition in vivo at 25 mg/kg in assay [8] is 0%. The molecule further displayed an inhibition in vivo at 100 mg/kg in assay [9] of 83%.

On to `COc1c(C/C=C(\C)CCC(=O)O)c(O)c2c(c1OC)COC2=O`, for which the IC50 in assay [10] was 0.126 µM; in assay [1], 0.13 µM. In addition, the Inhibition (usually the drop in the measured response relative to a control, in per cent) in assay [11] is on record as 49%.

For `C/C(=C\Cc1c(O)cc(C)c(C)c1C)CCC(=O)O`, the 50% inhibitory concentration (IC50) in [12] is above 100 µM.

Regarding `COc1c(C)c(C)c(/C=N/O)c(O)c1C/C=C(\C)CCC(=O)O`, the figures for the 50% inhibitory concentration (IC50) in [13] and in assay [14] were above 10 µM and 11.9 µM, respectively.

Take `COc1c(C)c2c(c(O)c1C/C=C(\C)CCC(=O)O)C(=O)N(C)C2`: the IC50 in [10] is above 100 µM; in [15], above 10 µM.

Take `CO/N=C/c1c(C)c(C)c(OC)c(C/C=C(\C)CCC(=O)O)c1O`: the results for the IC50 in assay [13] and in [14] were above 10 µM and 52.8 µM, respectively.

As for `C/C(=C\Cc1c(C)c(C)c2c(c1O)C(=O)OC2)CCC(=O)O`, the results for the IC50 in [10] and in assay [1] were 0.0186 µM and 0.25 µM, respectively. In [16], testing at 50 mg/kg gave an inhibition in vivo of 45%.

On to `COc1c(C)c2c(c(O)c1C/C=C(\C)CCC(=O)O)C(=O)OC2` [MYCOPHENOLIC ACID], for which, in assay [1], the IC50 stood at 0.058 µM. Also, the inhibition in vivo at 12.5 mg/kg in [7] was 20%. In assay [8], this molecule gave an inhibition in vivo at 25 mg/kg of 36%. This molecule also returned an inhibition in vivo at 6.25 mg/kg in assay [17] of 16%. The molecule further had an inhibition in vivo at 50 mg/kg in [16] of 81%. For the same molecule, the 50% effect level in [5] (ED50) was put at a dose of 33 mg/kg.
